From ChEMBL document CHEMBL1139414, “Conformationally constrained analogues of diacylglycerol. 29. Cells sort diacylglycerol-lactone chemical zip codes to produce diverse and selective biological activities” (J Med Chem, 2008) come the findings set out here.

The target of the test is Protein kinase C alpha type (Mus musculus, UniProt P20444). The test is described as follows: Displacement of [3H]PDBu form mouse PKCalpha by scintillation counting. In short, it runs like this:
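Partially purified mouse PKCα; competition with [³H]PDBU. ID50 obtained by fitting a sigmoidal competition curve and converted to Ki = ID50/(1+L/Kd). Pure compounds tested at 6–7 concentrations; crude library compounds at a single 1 μM concentration. Triplicates per concentration, at least three experiments; mean ± SEM.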
In general terms: Loss of bound radioactivity is the signal in a displacement assay; it reports binding, not function.

Consider `CCCCCC/C=C1/CC(CO)(COC(=O)c2ccccc2C)OC1=O` (racemic), for which the affinity, expressed as Ki, was 49.5 nM.

The compound `CC(C)(C)CC(=O)OCC1(CO)C/C(=C/c2ccc(F)cc2)C(=O)O1` (racemic) displayed a Ki of 108 nM. Under `CCC(C(=O)OCC1(CO)C/C(=C/c2ccc(OC(F)(F)F)cc2)C(=O)O1)c1ccccc1` (racemic) stands 82.7 nM; under `CN(C)c1ccc(/C=C2/CC(CO)(COC(=O)c3ccc(C(F)(F)F)cc3)OC2=O)cc1` (racemic), 515 nM; under `O=C1OC(CO)(COC(=O)c2ccccc2)C/C1=C/C1CCCCC1` (racemic), 203 nM.

`O=C1OC(CO)(COC(=O)c2ccc([N+](=O)[O-])cc2)C/C1=C/C1CCCCC1` (racemic) had a Ki of 426 nM. With `O=C1OC(CO)(COC(=O)C(c2ccccc2)c2ccccc2)C/C1=C/c1ccc(-c2ccc(C(F)(F)F)cc2)cc1` (racemic), affinity was put at a Ki of 111 nM. Under `CC(CC(=O)OCC1(CO)C/C(=C/c2ccc(Br)cc2)C(=O)O1)CC(C)(C)C` (racemic) stands 27.3 nM. Under `CC(CC(=O)OCC1(CO)C/C(=C/c2ccc(C(F)(F)F)cc2)C(=O)O1)CC(C)(C)C` (racemic) stands 18.4 nM. Take `O=C1OC(CO)(COC(=O)c2ccccc2)C/C1=C/c1ccc([N+](=O)[O-])cc1` (racemic): the affinity, expressed as Ki, was 320 nM. The compound `CCCCC(CC)C(=O)OCC1(CO)C/C(=C\c2ccc([N+](=O)[O-])cc2)C(=O)O1` (racemic) came in with an inhibition constant Ki of 3.1 nM. Compared with the last compound, the Ki is about 100-fold lower.

For `CCC(C(=O)OCC1(CO)C/C(=C/c2ccc(C(F)(F)F)cc2)C(=O)O1)c1ccccc1` (racemic), the inhibition constant Ki came to 41.7 nM. This Ki lies about 13-fold higher than the previous one. Under `CCCC(CCC)C(=O)OCC1(CO)C/C(=C/c2cc(C(F)(F)F)cc(C(F)(F)F)c2)C(=O)O1` (racemic) stands 27.3 nM. In turn, `CCCC(CCC)C(=O)OCC1(CO)C/C(=C/c2ccc(OC(F)(F)F)cc2)C(=O)O1` (racemic) returned an inhibition constant (Ki) of 16.4 nM. Under `CC(C)c1cc(C(C)C)c(C(=O)OCC2(CO)C/C(=C/C3CCCCC3)C(=O)O2)c(C(C)C)c1` (racemic) stands 174 nM; under `O=C1OC(CO)(COC(=O)C(c2ccccc2)c2ccccc2)C/C1=C/c1ccc(C(F)(F)F)cc1` (racemic), 52.4 nM; under `CCCC(CCC)C(=O)OCC1(CO)C/C(=C\c2ccc(F)cc2)C(=O)O1` (racemic; form 1), 5.53 nM. Under `COc1ccc(/C=C2\CC(CO)(COC(=O)c3c(C(C)C)cc(C(C)C)cc3C(C)C)OC2=O)cc1` (racemic; form 2) stands 197 nM; under `CCC(C(=O)OCC1(CO)C/C(=C\c2ccc(-c3ccc(C(F)(F)F)cc3)cc2)C(=O)O1)c1ccccc1` (racemic; form 2), 18.3 nM; under `Cc1ccccc1C(=O)OCC1(CO)C/C(=C/c2ccc(N(C)C)cc2)C(=O)O1` (racemic), 376 nM.

`COc1ccc(C(=O)OCC2(CO)C/C(=C/c3ccc(C(F)(F)F)cc3)C(=O)O2)cc1` (racemic) displayed a Ki of 86.5 nM. Under `CCCCC(CC)C(=O)OCC1(CO)C/C(=C/c2cc(C(F)(F)F)cc(C(F)(F)F)c2)C(=O)O1` (racemic) stands 17.3 nM; under `CCC(C(=O)OCC1(CO)C/C(=C/c2ccc(F)cc2)C(=O)O1)c1ccccc1` (racemic), 84.3 nM. Under `CCCCC(CC)C(=O)OCC1(CO)C/C(=C/c2ccccc2)C(=O)O1` (racemic) stands 35 nM; under `CCCCCC/C=C1/CC(CO)(COC(=O)c2ccc(N(C)C)cc2)OC1=O` (racemic), 131 nM; under `COc1ccc(/C=C2/CC(CO)(COC(=O)c3ccccc3)OC2=O)cc1` (racemic), 299 nM.

Take `CCCCC(CC)C(=O)OCC1(CO)C/C(=C\c2ccc(F)c(Br)c2)C(=O)O1` (racemic; form 1): the affinity, expressed as Ki, was 6.1 nM.

The compound `Cc1ccccc1C(=O)OCC1(CO)C/C(=C/C2CCCCC2)C(=O)O1` (racemic) returned a Ki of 110 nM. This Ki lies about 18-fold higher than the previous one.

Turning to `COc1ccc(/C=C2\CC(CO)(COC(=O)c3ccc(N(C)C)cc3)OC2=O)cc1` (racemic; form 2), the Ki is 359 nM. Under `CC(C)(C)C(=O)OCC1(CO)C/C(=C/c2ccc(C(F)(F)F)cc2)C(=O)O1` (racemic) stands 36.3 nM; under `Cc1cc(C)c(C(=O)OCC2(CO)C/C(=C/C3CCCCC3)C(=O)O2)c(C)c1` (racemic), 69.4 nM; under `O=C1OC(CO)(COC(=O)c2ccc(C(F)(F)F)cc2)C/C1=C/C1CCCCC1` (racemic), 106 nM. Under `COc1ccc(/C=C2\CC(CO)(COC(=O)c3c(C)cc(C)cc3C)OC2=O)cc1` (racemic; form 1) stands 3.7 nM; under `Cc1ccc(C(=O)OCC2(CO)C/C(=C/c3ccc(C(F)(F)F)cc3)C(=O)O2)cc1` (racemic), 53 nM; under `CC(C)(C)CC(=O)OCC1(CO)C/C(=C/c2ccc(F)c(Br)c2)C(=O)O1` (racemic), 19.3 nM.

In turn, `CCCCC(CC)C(=O)OCC1(CO)C/C(=C\c2ccc(N(C)C)cc2)C(=O)O1` (racemic; form 2) yielded a Ki of 96 nM.

With `CCCC(CCC)C(=O)OCC1(CO)C/C(=C\c2ccc(F)c(Cl)c2)C(=O)O1` (racemic; form 2), the Ki was found to be 9.3 nM.

In the case of `CC(CC(=O)OCC1(CO)C/C(=C/c2ccc(Cl)c(F)c2)C(=O)O1)CC(C)(C)C` (racemic), the affinity corresponds to a Ki of 38.3 nM. This Ki is about 4.1-fold higher than that of the compound before.

Turning to `O=C1OC(CO)(COC(=O)c2ccc([N+](=O)[O-])cc2)C/C1=C\c1ccc([N+](=O)[O-])cc1` (racemic; form 1), the affinity, expressed as Ki, was 660 nM. This Ki lies about 17-fold higher than the previous one.

For the compound `CC(C)(C)C(=O)OCC1(CO)C/C(=C\c2ccc(Cl)c(F)c2)C(=O)O1` (racemic; form 1), the affinity corresponds to a Ki of 7.9 nM. Consider `Cc1cc(C)c(C(=O)OCC2(CO)C/C(=C/c3ccc(N(C)C)cc3)C(=O)O2)c(C)c1` (racemic), for which the Ki stood at 517 nM.

Take `O=C1OC(CO)(COC(=O)C2CCCCC2)C/C1=C/c1ccc([N+](=O)[O-])cc1` (racemic): the inhibition constant (Ki) was determined as 105 nM. Under `CCCCC(CC)C(=O)OCC1(CO)C/C(=C/c2ccc(OC(F)(F)F)cc2)C(=O)O1` (racemic) stands 15.2 nM.

In the case of `O=C1OC(CO)(COC(=O)c2ccccc2)C/C1=C/c1ccccc1` (racemic), the Ki was 232 nM. Compared with the last compound, the Ki is about 15-fold higher. `CC(C)C(=O)OCC1(CO)C/C(=C/c2cc(C(F)(F)F)cc(C(F)(F)F)c2)C(=O)O1` (racemic) showed a Ki of 82.8 nM. Under `CCCCCC/C=C1/CC(CO)(COC(=O)c2ccc([N+](=O)[O-])cc2)OC1=O` (racemic) stands 146 nM; under `O=C1OC(CO)(COC(=O)c2ccc([N+](=O)[O-])cc2)C/C1=C/c1ccc(C(F)(F)F)cc1` (racemic), 164 nM. Under `CC(C)(C)C(=O)OCC1(CO)C/C(=C\c2ccc(F)c(Cl)c2)C(=O)O1` (racemic; form 1) stands 10.9 nM; under `CC(C)(C)CC(=O)OCC1(CO)C/C(=C/c2ccccc2C(F)(F)F)C(=O)O1` (racemic), 41.4 nM; under `CCCCCCC(=O)OCC1(CO)C/C(=C/C2CCCCC2)C(=O)O1` (racemic), 77.5 nM. Under `CC(CC(=O)OCC1(CO)C/C(=C/c2ccc(Cl)cc2)C(=O)O1)CC(C)(C)C` (racemic) stands 16.8 nM; under `CN(C)c1ccc(C(=O)OCC2(CO)C/C(=C\c3ccc([N+](=O)[O-])cc3)C(=O)O2)cc1` (racemic; form 2), 362 nM. Turning to `CC(C)(C)CC(=O)OCC1(CO)C/C(=C/c2ccc(OC(F)(F)F)cc2)C(=O)O1` (racemic), affinity was put at a Ki of 24.6 nM.

`CC(C)(C)CC(=O)OCC1(CO)C/C(=C/c2cc(C(F)(F)F)cc(C(F)(F)F)c2)C(=O)O1` (racemic) yielded an inhibition constant Ki of 51.1 nM. Under `CCCCCC/C=C1/CC(CO)(COC(=O)c2ccc(C(F)(F)F)cc2)OC1=O` (racemic) stands 55.7 nM; under `CCCC(CCC)C(=O)OCC1(CO)C/C(=C/c2ccccc2C(F)(F)F)C(=O)O1` (racemic), 29.6 nM; under `CCCCCC/C=C1/CC(CO)(COC(=O)c2ccc(OC)cc2)OC1=O` (racemic), 105 nM. Under `CCCCC(CC)C(=O)OCC1(CO)C/C(=C/c2ccc([N+](=O)[O-])cc2)C(=O)O1` (racemic) stands 73.5 nM; under `Cc1ccccc1C(=O)OCC1(CO)C/C(=C/c2ccc([N+](=O)[O-])cc2)C(=O)O1` (racemic), 171 nM; under `CC(CC(=O)OCC1(CO)C/C(=C/c2ccc(F)c(Br)c2)C(=O)O1)CC(C)(C)C` (racemic), 17.4 nM. Under `CC(C)(C)C(=O)OCC1(CO)C/C(=C/c2ccc(OC(F)(F)F)cc2)C(=O)O1` (racemic) stands 22.5 nM. The compound `CC(C)(C)C(=O)OCC1(CO)C/C(=C/c2cc(C(F)(F)F)cc(C(F)(F)F)c2)C(=O)O1` (racemic) yielded a Ki of 39.8 nM. Against the preceding compound, the Ki is about 1.8-fold higher. For `CN(C)c1ccc(/C=C2\CC(CO)(COC(=O)c3ccc([N+](=O)[O-])cc3)OC2=O)cc1` (racemic; form 1), affinity was put at a Ki of 213 nM. This Ki is about 5.4-fold higher than that of the compound before.

`CCC(C(=O)OCC1(CO)C/C(=C/c2cccc(C(F)(F)F)c2)C(=O)O1)c1ccccc1` (racemic) came in with an inhibition constant Ki of 30.2 nM. Compared with the last compound, the Ki is about 7.1-fold lower. Under `COc1ccc(C(=O)OCC2(CO)C/C(=C/C3CCCCC3)C(=O)O2)cc1` (racemic) stands 261 nM; under `CCC(C(=O)OCC1(CO)C/C(=C/c2cc(C(F)(F)F)cc(C(F)(F)F)c2)C(=O)O1)c1ccccc1` (racemic), 52.9 nM; under `O=C1OC(CO)(COC(=O)c2ccccc2)C/C1=C/c1ccc(C(F)(F)F)cc1` (racemic), 64.1 nM. Under `COc1ccc(/C=C2/CC(CO)(COC(=O)C3CCCCC3)OC2=O)cc1` (racemic) stands 156 nM. Under `CC(C)c1cc(C(C)C)c(C(=O)OCC2(CO)C/C(=C/c3ccc(C(F)(F)F)cc3)C(=O)O2)c(C(C)C)c1` (racemic) stands 70 nM; under `O=C1OC(CO)(COC(=O)C2CCCCC2)C/C1=C/c1ccccc1` (racemic), 108 nM. For the compound `CCCCC(/C=C1/CC(CO)(COC(=O)c2c(C(C)C)cc(C(C)C)cc2C(C)C)OC1=O)CC` (racemic), the inhibitory constant (Ki) was 187 nM. Under `CCCCC(/C=C1/CC(CO)(COC(=O)c2ccc([N+](=O)[O-])cc2)OC1=O)CC` (racemic; form 1) stands 460 nM. Under `CC(C)(C)CC(=O)OCC1(CO)C/C(=C/c2ccc(Cl)c(F)c2)C(=O)O1` (racemic) stands 45.1 nM.

By Ki is commonly meant the dissociation constant of the complex between target and ligand, obtained from inhibition or displacement. Low readings indicate tighter binding, high ones weaker binding.
